Measurements as given in PubChem BioAssay.
A number with no mark means an inactive call. Results filed as inconclusive are left out. Calls of active or inactive are those of the source.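 The calls were made as follows, unless noted: active = inhibition over a set limit, the all-compound mean plus 3 SD, in both replicate runs; inconclusive = over that limit in just one replicate run; inactive = at or under that limit in both runs.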

Columns and labels:
[1] = S. cerevisiae growth inhibition in permissive medium (OD615), pilot counter-assay for S. cerevisiae lifespan shortening project, permissive growth control (AID 705;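 active = growth inhibition above 25% in both replicates, a cutoff set 3 SD above the mean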); details: OD615, 24 h, at 10 µM, stronger effect = higher value
In short: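 Timing: 24 h exposure, 30 °C / Material: Saccharomyces cerevisiae strain carrying genetically modified DeaD replicative-lifespan system / Signal: OD at 615 nm / Compound: 10 µM single dose, 0.25% DMSO / Medium: SC raffinose/galactose permissive medium / Evaluation: reduction in yeast growth (OD615)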

[2] = S. cerevisiae growth inhibition in restrictive medium, OD615, pilot screen, restrictive growth control, yeast lifespan reduction project (AID 706;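 active = growth inhibition above a set limit, 3 SD over mean compound inhibition, in both replicates, cut at about 43% in these data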;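 also: modified DeaD lifespan yeast strain shifted to restrictive glucose medium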); details: OD615, 48 h, at 10 µM, stronger effect = higher value
In short: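 System: Engineered S. cerevisiae DeaD strain | Detection: OD615 | Buffer or medium: CSMM-D glucose medium | Doses: 10 µM compound, 0.25% DMSO | Timing: 4 h pre-growth plus 48 h compound exposure, 30 °C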

[3] = viability of HCT116 without oncogenic beta-catenin – human colon tumor cells, pilot screen (AID 823;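 active = cell viability at or below a set limit in both duplicate runs, the limit being the all-compound median minus 4 SD, cut at about 23% in these data, passing the limit was not always enough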;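 also: 0% = wells killed by 20 µM Hyamine and 100% = untreated DMSO cell wells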); details: HCT116 beta-catenin knockout viability, CellTiter-Glo, 60 h; at 10 µM; stronger effect = lower value
[4] = viability of PTEN-null HCT116 cells – cell-based, HCT116 clonal line, CellTiter-Glo, pilot screen (AID 824;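 active = viability at or below 27.92% in each of two runs, the all-compound median minus 4 SD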;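 also: 0% = 20 µM Hyamine control and 100% = vehicle cell control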); details: HCT116 PTEN-deleted viability, 60 h, at 10 µM, stronger effect = lower value
[5] = RAM pathway blockade in budding yeast – dse1pr::URA3 reporter, 5-FOA selection, pilot screen (AID 869);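 also: 0% = DMSO wells with no growth and 100% = 10 µM 1-NA-PP1 with full growth; RAM network block rescues cells from 5-FOA so hits raise OD615 growth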; details: S. cerevisiae dse1pr::URA3 5-FOA growth, OD615, 2 d; at 10 µM; stronger effect = higher value; strain carries analog-sensitive mutant Cbk1 kinase
[6] = RAM signaling pathway blockade in yeast – S. cerevisiae, Pdr1DBD-CYC8 efflux-inhibited sensitized strain, primary screen (AID 1298;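 active = RAM network inhibition above 8.4% in each of two replicates, 3 SD over the compound average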;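 also: 0% = DMSO untreated cells without growth and 100% = 10 µM 1-NA-PP1 full growth; higher means more yeast growth rescued from 5-FOA killing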); details: S. cerevisiae cbk1-as DSE1-URA3 strain, 5-FOA growth OD615, 2 d; at 50 µM; stronger effect = higher value
[7] = doxorubicin toxicity protection in MRP-1 cells – H69AR cells, CellTiter-Glo, duplicate, MRP-1 activator project, pilot screen (AID 807;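 active = viability increase at or above a cutoff of the median across tested compounds plus 3 SD, cut at about 8.5% in these data, passing the limit was not always enough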;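 also: compound pretreatment 18-22 h then 72 h combined with doxorubicin; 0% = doxorubicin alone and 100% = vehicle without doxorubicin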); details: H69AR viability with doxorubicin, CellTiter-Glo luminescence; at 10 µM; stronger effect = higher value

SMILES	growth inhibition [1]	growth inhibition [2]	viability [3]	viability [4]	inhibition [5]	RAM network inhibition [6]	viability increase [7]
Cc1noc(/C=C/N(C)C)c1S(=O)(=O)N1CCCC(C(=O)NC2CCCCC2C)C1 (centres undefined)	-2.76%	-6.36%	87.1%	83.2%	1.89%	7.7%	–
O=C(CSc1nc(-c2ccco2)cc(C(F)(F)F)n1)Nc1ccc(C(=O)N2CCCCC2)cc1	0.645%	-0.65%	–	–	1.97%	3.42%	-2.87%
O=C(CSc1oc(-c2ccc(F)cc2)nc1S(=O)(=O)c1ccc(F)cc1)NCC1CCCO1 (centres undefined)	-8.11%	-3.3%	–	–	1.05%	6.87%	-7.22%
CCn1c(=O)c(=O)[nH]c2cc(C(=O)NC3CCCc4ccccc43)ccc21 (centres undefined)	-2.89%	-5.91%	–	–	1.7%	3.67%	-5.19%
O=C(Nc1nnc(-c2cccs2)o1)c1cccc(F)c1	-18.7%	9.29%	–	–	0.745%	3.47%	-1.42%
c1coc(CNc2c3c(nc4ccccc24)CCC3)c1	-9.23%	-0.365%	–	–	-0.205%	0.83%	-5.72%
Cn1nc(-c2ccc(Cl)cc2)c2cc(C(=O)NCCN3CCOCC3)sc21	-4.46%	-5.2%	–	–	0.45%	-1.47%	-7.41%
OC(COc1ccc(C2C=CCC2)cc1)CN1CCCCC1 (centres undefined)	0.36%	-8.12%	–	–	1.75%	3.83%	-4.7%
CCOC(=O)C1=C(C)N=c2s/c(=C\c3ccncc3)c(=O)n2C1c1ccc2c(c1)OCO2 (centres undefined)	-12%	23.8%	–	–	3.46%	8.86%	-7.87%
CCOC(=O)N1CCN(C(=O)c2oc3ccc(S(=O)(=O)N4CC(C)CC(C)C4)cc3c2C)CC1 (centres undefined)	-2.93%	2.18%	–	42.5%	1.43%	4.64%	-6.37%
CCOC(=O)/C=C1\SCC(=O)N1CCOc1cccc(Br)c1	-18.6%	-29.1%	85.5%	80.4%	2.75%	3.37%	–
COc1ccc(OC)c(N(CC(=O)Nc2ccc3c(c2)OCO3)S(=O)(=O)c2ccccc2)c1	-11.4%	-2.2%	–	67.9%	3.23%	9.99%	-2.35%
COc1cc(/C=N/n2cnnc2)ccc1OC(=O)c1cccnc1	-8.46%	-8.55%	–	97.8%	0.985%	0.57%	-2.5%
Cn1c(C(=O)NC2CCCCCC2)cc2c(=O)n(C)c3ccccc3c21	1.31%	-8.3%	–	–	1.1%	2.31%	-6.4%
O=C(Nc1nnc(-c2cccs2)o1)c1cccc(Oc2ccccc2)c1	16.2%	24.4%	–	–	1.83%	2.76%	-6.06%
Cc1cccc(N(C)C(=O)CCS(=O)(=O)c2cccc3nonc23)c1	-5.82%	0.54%	–	96.3%	1.06%	5.74%	-4.98%
CCc1ccc(NC(=O)Cn2c(=O)oc3cc(S(=O)(=O)N4CCOCC4)ccc32)cc1	-11%	-13.3%	99.8%	89.2%	1.83%	8.19%	–
COc1ccc(S(=O)(=O)Cc2ccc(C(=O)N3CCN(c4ccc(Cl)cc4)CC3)o2)cc1	2.93%	-3.86%	–	–	0.375%	6.31%	-4.86%
CCCCn1c(=NC(=O)c2ccco2)c(C(=O)OCC)cc2c(=O)n3ccccc3nc21	1.16%	6.8%	–	20.3% (active)	0.795%	1.9%	-6.94%
CN(c1ccccc1)S(=O)(=O)c1ccc(C(=O)Nc2nccs2)cc1	-17.4%	-19.6%	84.8%	83.3%	3.73%	4.85%	–
